Reference: publication PMC7181426 (Clinical Drug Investigation, 2020)
“And” between values parts separate entries of the source, which are not always exact repeats. Identical values can stand only once. Marks after values point to notes of the source that are not given here.

Columns and labels:
STAT5 phosphorylation = assay: Inhibition of STAT5 phosphorylation in IL-2-stimulated CD3-positive lymphocytes; format: in vivo, human; conditions: single doses 20–200 mg, Japanese and Caucasian
[1] = test system: peripheral lymphocyte subsets; assay: Peripheral lymphocyte subsets by flow cytometry, multiple-dose study; format: in vivo, human; conditions: 100 mg, 72 h after twice-daily dosing on day 7
[2] = Single-dose pharmacokinetics; format: in vivo, human; conditions: for CL/F, Mean (SD) / Aelast%, Mean (SD) / Aelast, Mean (SD): fasted; for Aelast%, Mean (SD) / Aelast, Mean (SD): urine
[3] = Safety: treatment-emergent adverse events, single-dose study; format: in vivo, human
Procedure, shortened: (§1)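 Adverse events were monitored throughout the study in subjects randomized 3:1 to test compound or placebo. Single-dose subjects were discharged on day 3 and returned on day 7; twice-daily subjects were discharged on day 10 and returned on day 13. Events were coded by System Organ Class and preferred term (MedDRA 12.1). The investigator assessed relatedness and graded severity as mild, moderate or severe.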

[4] = test system: SULT2A1, nicotinamide N-methyltransferase; conditions: cited from earlier work
[5] = cited from earlier work
Multiple-dose = format: in vivo, human; conditions: for AUC: AUC12, Mean (SD); for Cmax: Mean (SD); for Tmax: Median; for Ae12%, Mean (SD) / Ae12, Mean (SD): urine
[6] = Safety: treatment-emergent adverse events, multiple-dose study; format: in vivo, human; conditions: for Alanine aminotransferase increased / Any TEAE / Aspartate aminotransferase increased / Blood creatinine phosphokinase increased / Diarrhea / Feeling abnormal / Headache / Hot flush / Malaise / Neutrophil count decreased / Rash / White blood cell count increased: Japanese
Procedure, shortened: as §1

[7] = Caucasian, single oral dose 20 mg
[8] = Caucasian, single oral dose 60 mg
[9] = Caucasian, single oral dose 200 mg
[10] = Japanese, single oral dose 20 mg
[11] = Japanese, single oral dose 60 mg
[12] = Japanese, single oral dose 200 mg
[13] = Caucasian, single dose 20 mg (n = 6)
[14] = Caucasian, single dose 60 mg (n = 6)
[15] = Caucasian, single dose 200 mg (n = 6)
[16] = Japanese, single dose 20 mg (n = 6)
[17] = Japanese, single dose 60 mg (n = 6)
[18] = Japanese, single dose 200 mg (n = 6)
[19] = male, human, plasma, oral, 10 mg, Japanese, 10 mg bid, Day 1
[20] = male, human, plasma, oral, 10 mg, Japanese, 10 mg bid, Day 7
[21] = male, human, plasma, oral, 30 mg, Japanese, 30 mg bid, Day 1
[22] = male, human, plasma, oral, 30 mg, Japanese, 30 mg bid, Day 7
[23] = male, human, plasma, oral, 100 mg, Japanese, 100 mg bid, Day 1
[24] = male, human, plasma, oral, 100 mg, Japanese, 100 mg bid, Day 7
[25] = single- and multiple-dose studies

CL/F, Mean (SD) [2, 7]: 108.5 (30.0) L/h
CL/F, Mean (SD) [2, 8]: 117.8 (23.6) L/h
CL/F, Mean (SD) [2, 9]: 133.1 (15.0) L/h
CL/F, Mean (SD) [2, 10]: 78.9 (13.5) L/h
CL/F, Mean (SD) [2, 11]: 79.8 (19.2) L/h
CL/F, Mean (SD) [2, 12]: 79.8 (8.2) L/h
Tmax ([2]; male, human, plasma, oral, median tmax, range, single-dose administration, both Japanese and Caucasian subjects): 1 to 2 h
geometric mean ratio for dose-normalized AUCinf, higher in Japanese versus Caucasian subjects ([2]; single doses 20, 60, 200 mg): 33.8–66.4%
geometric mean ratio for dose-normalized Cmax, higher in Japanese versus Caucasian subjects ([2]; single doses 20, 60, 200 mg): 45.7–98.8%
AUCinf higher in Japanese subjects compared with Caucasian subjects ([2]; single doses 20 to 200 mg): 49%
Cmax higher in Japanese subjects compared with Caucasian subjects ([2]; single doses 20 to 200 mg): 70%
Dose proportionality of Cmax and AUCinf ([2]; single doses, dose range of 20–200 mg): demonstrated
Aelast%, Mean (SD) [2, 7]: 14.2 %dose and 14.2 (3.6) %dose
Aelast, Mean (SD) [2, 7]: 2.9 (0.7) mg
Aelast%, Mean (SD) [2, 8]: 10.6 (3.6) %dose
Aelast, Mean (SD) [2, 8]: 6.4 (2.2) mg
Aelast%, Mean (SD) [2, 9]: 9.9 %dose and 9.9 (1.2) %dose
Aelast, Mean (SD) [2, 9]: 19.8 (2.4) mg
Aelast%, Mean (SD) [2, 10]: 16.8 %dose and 16.8 (4.1) %dose
Aelast, Mean (SD) [2, 10]: 3.4 (0.8) mg
Aelast%, Mean (SD) [2, 11]: 14.8 (2.8) %dose
Aelast, Mean (SD) [2, 11]: 8.9 (1.7) mg
Aelast%, Mean (SD) [2, 12]: 12.5 %dose and 12.5 (2.7) %dose
Aelast, Mean (SD) [2, 12]: 25.1 (5.4) mg
CL/F, Mean (SD) (Multiple-dose; Japanese, 10 mg bid, Day 1): 87.7 (23.6) L/h
CL/F, Mean (SD) (Multiple-dose; Japanese, 10 mg bid, Day 7): 71.0 (13.6) L/h
CL/F, Mean (SD) (Multiple-dose; Japanese, 30 mg bid, Day 1): 83.3 (14.6) L/h
CL/F, Mean (SD) (Multiple-dose; Japanese, 30 mg bid, Day 7): 69.6 (13.5) L/h
CL/F, Mean (SD) (Multiple-dose; Japanese, 100 mg bid, Day 1): 71.2 (8.7) L/h
CL/F, Mean (SD) (Multiple-dose; Japanese, 100 mg bid, Day 7): 55.7 (9.3) L/h
AUC12 on day 7 higher than AUC12 after the first dose (Multiple-dose; Japanese, 10–100 mg bid): 25–37%
Cmax on day 7 higher than Cmax after the first dose (Multiple-dose; Japanese, 10–100 mg bid): 13–28%
Steady-state plasma concentrations achieved by (Multiple-dose; Japanese, twice-daily dosing, visual prediction): ≤ 3 days
half-life at 7 day (Multiple-dose; male, human, plasma, oral): 360 to 444 min
half-life (Multiple-dose; male, human, plasma, oral, 10 mg): 360 min
AUC (Multiple-dose; [19]): 114 ng·h/mL
AUC (Multiple-dose; [20]): 145 ng·h/mL
Cmax (Multiple-dose; [19]): 28.5 ng/mL
Cmax (Multiple-dose; [20]): 36.4 ng/mL
Tmax (Multiple-dose; [19]): 1.5 h
Tmax (Multiple-dose; [20]): 2.5 h
half-life (Multiple-dose; male, human, plasma, oral, 30 mg): 366 min
AUC (Multiple-dose; [21]): 354 ng·h/mL
AUC (Multiple-dose; [22]): 444 ng·h/mL
Cmax (Multiple-dose; [21]): 93.5 ng/mL
Cmax (Multiple-dose; [22]): 106 ng/mL
Tmax (Multiple-dose; [21]): 2 h
Tmax (Multiple-dose; [22]): 2 h
half-life (Multiple-dose; male, human, plasma, oral, 100 mg): 444 min
AUC (Multiple-dose; [23]): 1340 ng·h/mL
AUC (Multiple-dose; [24]): 1830 ng·h/mL
Cmax (Multiple-dose; [23]): 383 ng/mL
Cmax (Multiple-dose; [24]): 483 ng/mL
Tmax (Multiple-dose; [23]): 2 h
Tmax (Multiple-dose; [24]): 2 h
Ae12%, Mean (SD) (Multiple-dose; Japanese, 10 mg bid, Day 1): 14.9 (4.4) %dose
Ae12, Mean (SD) (Multiple-dose; Japanese, 10 mg bid, Day 1): 1.5 (0.4) mg
Ae12%, Mean (SD) (Multiple-dose; Japanese, 10 mg bid, Day 7): 32.0 (3.4) %dose
Ae12, Mean (SD) (Multiple-dose; Japanese, 10 mg bid, Day 7): 3.2 (0.3) mg
Ae12%, Mean (SD) (Multiple-dose; Japanese, 30 mg bid, Day 1): 15.6 (4.0) %dose
Ae12, Mean (SD) (Multiple-dose; Japanese, 30 mg bid, Day 1): 4.7 (1.2) mg
Ae12%, Mean (SD) (Multiple-dose; Japanese, 30 mg bid, Day 7): 26.4 %dose and 26.4 (4.2) %dose
Ae12, Mean (SD) (Multiple-dose; Japanese, 30 mg bid, Day 7): 7.9 (1.3) mg
Ae12%, Mean (SD) (Multiple-dose; Japanese, 100 mg bid, Day 1): 19.2 (2.7) %dose
Ae12, Mean (SD) (Multiple-dose; Japanese, 100 mg bid, Day 1): 19.2 (2.7) mg
Ae12%, Mean (SD) (Multiple-dose; Japanese, 100 mg bid, Day 7): 37.7 %dose and 37.7 (9.8) %dose
Ae12, Mean (SD) (Multiple-dose; Japanese, 100 mg bid, Day 7): 37.7 (9.8) mg
Structure (SMILES): NC(=O)c1cnc2[nH]ccc2c1N[C@@H]1[C@@H]2CC3C[C@H]1C[C@@](O)(C3)C2 [peficitinib, Peficitinib]
Mean peak inhibition of STAT5 phosphorylation, dose dependence (STAT5 phosphorylation): increased with increasing single doses of peficitinib
largest change: decrease in the subset of CD3+, CD45RA+ and total naïve cells [1]: 7.50%
Any TEAE [3, 13]: 0 n (%)
Blood potassium increased [3, 13]: 0 n (%)
Diarrhea [3, 13]: 0 n (%)
White blood cell count increased [3, 13]: 0 n (%)
Any TEAE [3, 14]: 1 (16.7) n (%)
Blood potassium increased [3, 14]: 0 n (%)
Diarrhea [3, 14]: 1 (16.7)^b n (%)
White blood cell count increased [3, 14]: 0 n (%)
Any TEAE [3, 15]: 0 n (%)
Blood potassium increased [3, 15]: 0 n (%)
Diarrhea [3, 15]: 0 n (%)
White blood cell count increased [3, 15]: 0 n (%)
Any TEAE [3, 16]: 1 (16.7) n (%)
Blood potassium increased [3, 16]: 1 (16.7)^b n (%)
Diarrhea [3, 16]: 0 n (%)
White blood cell count increased [3, 16]: 0 n (%)
Any TEAE [3, 17]: 2 (33.3) n (%)
Blood potassium increased [3, 17]: 0 n (%)
Diarrhea [3, 17]: 0 n (%)
White blood cell count increased [3, 17]: 2 (33.3) n (%)
Any TEAE [3, 18]: 1 (16.7) n (%)
Blood potassium increased [3, 18]: 0 n (%)
Diarrhea [3, 18]: 0 n (%)
White blood cell count increased [3, 18]: 1 (16.7) n (%)
metabolizing enzymes [4]: metabolized by the sulfotransferase (SULT) isoenzyme, SULT2A1, and the methyltransferase isoenzyme, nicotinamide N-methyltransferase
median tmax ([5]; healthy, fasted, mainly Caucasian men, 3–30 mg ref 11): 1 h
attainment of steady-state plasma levels by ([5]; multiple twice-daily dosing (30–200 mg twice daily), USA ref 11): ≤ 3 days
cumulative amounts excreted unchanged in urine, range ([5]; primarily Caucasian population in the USA, single oral doses of 30–200 mg ref 11): 3.9 to 22.1 mg
Alanine aminotransferase increased ([6]; 10 mg bid for 7 days (n = 6)): 1 (16.7)^b n (%)
Any TEAE ([6]; 10 mg bid for 7 days (n = 6)): 2 (33.3) n (%)
Aspartate aminotransferase increased ([6]; 10 mg bid for 7 days (n = 6)): 1 (16.7)^b n (%)
Blood creatinine phosphokinase increased ([6]; 10 mg bid for 7 days (n = 6)): 1 (16.7)^b n (%)
Diarrhea ([6]; 10 mg bid for 7 days (n = 6)): 0 n (%)
Feeling abnormal ([6]; 10 mg bid for 7 days (n = 6)): 1 (16.7)^b n (%)
Headache ([6]; 10 mg bid for 7 days (n = 6)): 1 (16.7)^b n (%)
Hot flush ([6]; 10 mg bid for 7 days (n = 6)): 1 (16.7)^b n (%)
Malaise ([6]; 10 mg bid for 7 days (n = 6)): 0 n (%)
Neutrophil count decreased ([6]; 10 mg bid for 7 days (n = 6)): 0 n (%)
Rash ([6]; 10 mg bid for 7 days (n = 6)): 0 n (%)
White blood cell count increased ([6]; 10 mg bid for 7 days (n = 6)): 1 (16.7)^b n (%)
Alanine aminotransferase increased ([6]; 30 mg bid for 7 days (n = 6)): 0 n (%)
Any TEAE ([6]; 30 mg bid for 7 days (n = 6)): 3 (50.0) n (%)
Aspartate aminotransferase increased ([6]; 30 mg bid for 7 days (n = 6)): 0 n (%)
Blood creatinine phosphokinase increased ([6]; 30 mg bid for 7 days (n = 6)): 0 n (%)
Diarrhea ([6]; 30 mg bid for 7 days (n = 6)): 1 (16.7)^b n (%)
Feeling abnormal ([6]; 30 mg bid for 7 days (n = 6)): 0 n (%)
Headache ([6]; 30 mg bid for 7 days (n = 6)): 0 n (%)
Hot flush ([6]; 30 mg bid for 7 days (n = 6)): 0 n (%)
Malaise ([6]; 30 mg bid for 7 days (n = 6)): 0 n (%)
Neutrophil count decreased ([6]; 30 mg bid for 7 days (n = 6)): 0 n (%)
Rash ([6]; 30 mg bid for 7 days (n = 6)): 1 (16.7)^b n (%)
White blood cell count increased ([6]; 30 mg bid for 7 days (n = 6)): 2 (33.3)^d n (%)
Alanine aminotransferase increased ([6]; 100 mg bid for 7 days (n = 6)): 1 (16.7)^b n (%)
Any TEAE ([6]; 100 mg bid for 7 days (n = 6)): 4 (66.7) n (%)
Aspartate aminotransferase increased ([6]; 100 mg bid for 7 days (n = 6)): 0 n (%)
Blood creatinine phosphokinase increased ([6]; 100 mg bid for 7 days (n = 6)): 0 n (%)
Diarrhea ([6]; 100 mg bid for 7 days (n = 6)): 0 n (%)
Feeling abnormal ([6]; 100 mg bid for 7 days (n = 6)): 0 n (%)
Headache ([6]; 100 mg bid for 7 days (n = 6)): 0 n (%)
Hot flush ([6]; 100 mg bid for 7 days (n = 6)): 0 n (%)
Malaise ([6]; 100 mg bid for 7 days (n = 6)): 0 n (%)
Neutrophil count decreased ([6]; 100 mg bid for 7 days (n = 6)): 3 n (%) and 3 (50.0)^b n (%)
Rash ([6]; 100 mg bid for 7 days (n = 6)): 0 n (%)
White blood cell count increased ([6]; 100 mg bid for 7 days (n = 6)): 0 n (%)
tolerability ([6]; doses up to 200 mg daily for 7 days, healthy Japanese subjects): well tolerated
serious TEAEs or TEAEs resulting in discontinuation [6, 25]: no serious TEAEs or TEAEs resulting in discontinuation
severity of TEAEs [6, 25]: mild
Neutrophil counts recovered by ([6]; three subjects receiving 100 mg twice daily): ≤ 8 days
